Series [1] concerns HepG2. Put plainly: Antitumor activity against human HepG2 cells incubated with drug dissolved in olive oil after 72 hrs by MTT assay. Type of series: functional, cell-based. As to conditions: HepG2, 72 h. The method in brief: (§1)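 HepG2 cells (trypan blue viability >97%) grown in RPMI-1640 with L-glutamine and 10% fetal calf serum, seeded at 3×10³ cells/well. Compounds in olive oil or DMSO were tested at 10, 50 and 100 for 24, 48 and 72 h. MTT (0.5 mg/ml) added, formazan dissolved in DMSO, OD read at 570 nm (ref 690 nm). Reported as % growth inhibition vs control; run in triplicate.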

The test system of series [2] is Mus musculus. Put plainly: Toxicity in mouse EAC cells transplanted Swiss albino mouse assessed as change in hematocrit content at 25 mg/kg. ip dissolved in DMSO for 14 days measured after final dose by 18 hrs fasting. Type of series: organism-based, Ehrlich. The arrangement: dose 25 mg/kg, route intraperitoneal. The following applies: in vivo. The method in brief: (§2)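 Mice (n = 5/group) given 2×10⁶ EAC cells in 0.2 ml i.p. Treatment was 25 mg/kg b.wt. i.p. in DMSO, every other day for 14 days. Animals were fasted 18 h after the last dose, then sacrificed. Tumour volume, haemoglobin, haematocrit, total WBC and body weight recorded. Normal and untreated EAC groups served as controls. Mean ± SE.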

In series [3] the test system is HepG2. In words: Antitumor activity against human HepG2 cells incubated with drug dissolved in DMSO after 72 hrs by MTT assay. The following applies: HepG2, 72 h. The class given is functional, cell-based. The method in brief: as §1
(In general: Tetrazolium dyes change colour on reduction, which living cells bring about.)

The species named for series [4] is Mus musculus. In words: Toxicity in mouse EAC cells transplanted Swiss albino mouse assessed as induction of hypothermia. The class given is organism-based. As to conditions: ehrlich.
In series [5] the test system is Mus musculus. Put plainly: Toxicity in mouse EAC cells transplanted Swiss albino mouse assessed as change in hemoglobin content at 25 mg/kg. ip dissolved in DMSO for 14 days measured after final dose by 18 hrs fasting. Type of series: organism-based, Ehrlich. Set-up: dose 25 mg/kg, route intraperitoneal. The following applies: in vivo. In a few lines: as §2
The species named for series [6] is Mus musculus. Put plainly: Toxicity in mouse EAC cells transplanted Swiss albino mouse assessed as loss of appetite. The class given is organism-based. As to conditions: ehrlich.
The test system of series [7] is HepG2. In words: Antitumor activity against human HepG2 cells incubated with drug dissolved in olive oil after 48 hrs by MTT assay. The class given is functional, cell-based. The following applies: HepG2, 48 h. In a few lines: as §1
The species named for series [8] is Mus musculus. Put plainly: Toxicity in mouse EAC cells transplanted Swiss albino mouse assessed as induction of dizziness. Type of series: organism-based. The following applies: ehrlich.
Series [9] relates to Mus musculus. In words: Toxicity in mouse EAC cells transplanted Swiss albino mouse assessed as decrease in body weight at 25 mg/kg. ip dissolved in DMSO for 14 days measured after final dose by 18 hrs fasting. The following applies: in vivo. The arrangement: dose 25 mg/kg, route intraperitoneal; scale not given: the % may be the effect or the level left. The class given is organism-based, Ehrlich. The method in brief:
as §2

The species named for series [10] is Mus musculus. Put plainly: Toxicity in mouse EAC cells transplanted Swiss albino mouse assessed as induction of errection of hair. As to conditions: ehrlich. The class given is organism-based.
The nature of series [11]: Antitumor activity in mouse EAC cells transplanted in Swiss albino mouse assessed as decrease in tumor volume at 25 mg/kg. ip dissolved in DMSO for 14 days measured after final dose by 18 hrs fasting. The following applies: route intraperitoneal. The arrangement: unit not given here. The class given is functional, Ehrlich. In a few lines: as §2
In series [12] the test system is HepG2. Put plainly: Antitumor activity against human HepG2 cells incubated with drug dissolved in DMSO after 48 hrs by MTT assay. The class given is functional, cell-based. As to conditions: HepG2, 48 h. In a few lines:
as §1

Series [13] deals with Mus musculus. Put plainly: Toxicity in mouse EAC cells transplanted Swiss albino mouse assessed as change in total WBC content at 25 mg/kg. ip dissolved in DMSO for 14 days measured after final dose by 18 hrs fasting. Type of series: organism-based, Ehrlich. The arrangement: dose 25 mg/kg, route intraperitoneal. As to conditions: in vivo. In a few lines:
as §2

Series [14] can be described thus: Antitumor activity in mouse EAC cell transplanted in Swiss albino mouse assessed as decrease in tumor volume at 20 mg/kg. ip dissolved in DMSO for 14 days measured after final dose by 18 hrs fasting. The class given is functional, Ehrlich. The following applies: route intraperitoneal. The method in brief: (§3)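 Reference-drug group (n = 5): mice given 2×10⁶ EAC cells in 0.2 ml i.p., then 20 mg/kg b.wt. for 14 days. Fasted 18 h after the last dose, then sacrificed. Tumour volume, haemoglobin, haematocrit, total WBC and body weight measured against normal and untreated EAC groups. Mean ± SE.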

The test system of series [15] is Mus musculus. In words: Toxicity in mouse EAC cells transplanted Swiss albino mouse assessed as change in total WBC content at 20 mg/kg. ip dissolved in DMSO for 14 days measured after final dose by 18 hrs fasting. Type of series: organism-based, Ehrlich. Set-up: dose 20 mg/kg, route intraperitoneal. The following applies: in vivo. In a few lines:
as §3

The test system of series [16] is Mus musculus. Put plainly: Toxicity in mouse EAC cells transplanted Swiss albino mouse assessed as change in hematocrit content at 20 mg/kg. ip dissolved in DMSO for 14 days measured after final dose by 18 hrs fasting. The arrangement: dose 20 mg/kg, route intraperitoneal. Type of series: organism-based, Ehrlich. As to conditions: in vivo. In a few lines: as §3

Series [17] concerns Mus musculus. In words: Toxicity in mouse EAC cells transplanted Swiss albino mouse assessed as decrease in body weight at 20 mg/kg. ip dissolved in DMSO for 14 days measured after final dose by 18 hrs fasting. Type of series: functional, Ehrlich. Set-up: scale not given: the % may be the effect or the level left. As to conditions: route intraperitoneal. The method in brief: as §3

In general, IC50 refers to the concentration needed to halve the response being measured. Consider `CC(=O)O[C@H]1CC[C@H]2[C@@H]3CC[C@H]4Cc5c(C#N)c(N)n(-c6ccccc6)c(=S)c5C[C@]4(C)[C@H]3CC[C@]12C`, for which the concentration for half-maximal inhibition (IC50) in the series with HepG2 [1] was 40 µM; in the series with HepG2 [3] it was above 100 µM; with HepG2 [7], 48 µM; in the series on HepG2 [12], above 100 µM. The Activity in the series with Mus musculus [2] is recorded as 33.8%; in the series filed under Mus musculus [4] it was “Non-toxic”; in the series on Mus musculus [5], 12.6%; in the series filed under Mus musculus [6], “Non-toxic”; in the series listed under Mus musculus [8], “Non-toxic”; in the series on Mus musculus [9], 18%. For the same compound, the Activity result in the series filed under Mus musculus [10] was “Non-toxic”; in series [11] it was 0; in the series with Mus musculus [13], 5.75 /10'3mm'-3.

`COc1ccc(C2Oc3nc(N)c(C#N)c(N)c3C3=C2C[C@@]2(C)[C@@H](CC[C@@H]4[C@@H]2CC[C@]2(C)[C@@H](OC(C)=O)CC[C@@H]42)C3)cc1` (some centres undefined): the IC50 in the series with HepG2 [1] was 41 µM; with HepG2 [3], above 100 µM; with HepG2 [7] it was 48 µM; with HepG2 [12], 95 µM. Also, the Activity in the series with Mus musculus [2] is 38.3%; in the series filed under Mus musculus [4] it was “Non-toxic”; in the series with Mus musculus [5] it was 12.65%; in the series filed under Mus musculus [6], “Non-toxic”; in the series filed under Mus musculus [8] it was “Non-toxic”; in the series with Mus musculus [9], 21.5%. The Activity entry was “Non-toxic” in the series filed under Mus musculus [10], 0 in series [11] and 7.35 /10'3mm'-3 in the series with Mus musculus [13].

For `CC(=O)O[C@H]1CC[C@H]2[C@@H]3CC[C@H]4CNC(=O)CC[C@]4(C)[C@H]3CC[C@]12C`, the half-maximal inhibitory concentration (IC50) is 35 µM in the series on HepG2 [1], 40 µM in the series with HepG2 [3], 47 µM with HepG2 [7] and 42 µM in the series with HepG2 [12]. Further, the Activity with Mus musculus [2] is reported as 38.56%; in the series filed under Mus musculus [4] it was “Non-toxic”; in the series with Mus musculus [5], 12.96%; in the series listed under Mus musculus [6], “Non-toxic”; in the series listed under Mus musculus [8] it was “Non-toxic”; in the series with Mus musculus [9] it was 20.33%. Also, the Activity result is given as “Non-toxic” in the series listed under Mus musculus [10], 0 in series [11] and 6.46 /10'3mm'-3 in the series with Mus musculus [13].

`CC(=O)O[C@H]1CC[C@H]2[C@@H]3CC[C@H]4CC5=C(C[C@]4(C)[C@H]3CC[C@]12C)C(c1ccccc1)OC(N)=C5C#N` (some centres undefined): the IC50 was 30 µM in the series with HepG2 [1], 73 µM with HepG2 [3], 46 µM in the series with HepG2 [7] and 81 µM in the series with HepG2 [12]. Moreover, the Activity is on record as 36.6% with Mus musculus [2]; “Non-toxic” in the series filed under Mus musculus [4]; 12.5% in the series with Mus musculus [5]; “Non-toxic” in the series listed under Mus musculus [6]; “Non-toxic” in the series listed under Mus musculus [8]; 18.66% in the series with Mus musculus [9]. Besides, the Activity entry in the series filed under Mus musculus [10] is “Non-toxic”; in [11], 0; in the series with Mus musculus [13] it was 5.9 /10'3mm'-3.

With `CC(=O)O[C@H]1CC[C@H]2[C@@H]3CC[C@H]4C/C(=N/n5c(-c6ccccc6)csc5=S)CC[C@]4(C)[C@H]3CC[C@]12C`, the IC50 in the series on HepG2 [1] came out at 37 µM; in the series with HepG2 [3] it was 90 µM; in the series with HepG2 [7], 47 µM; in the series on HepG2 [12] it was 85 µM. Moreover, the Activity in the series on Mus musculus [2] is 42.7%; in the series filed under Mus musculus [4], “Non-toxic”; in the series with Mus musculus [5], 10.7%; in the series listed under Mus musculus [6], “Non-toxic”; in the series filed under Mus musculus [8] it was “Non-toxic”; with Mus musculus [9] it was 20%. The figures for the Activity entry (in the series filed under Mus musculus [10]; in series [11]; with Mus musculus [13]) were “Non-toxic”, 0 and 5.66 /10'3mm'-3, respectively.

Regarding `O=c1[nH]cc(F)c(=O)[nH]1` [FLUOROURACIL], the Activity in [14] was 0 mL⁻¹; in the series with Mus musculus [15], 6.4 /10'3mm'-3; in the series with Mus musculus [16], 10.73%; in the series on Mus musculus [17] it was 23%.

(Values after ChEMBL document CHEMBL1153769, “Novel modified steroid derivatives of androstanolone as chemotherapeutic anti-cancer agents” (Eur J Med Chem, 2009).)
